Laboratory results: ChEMBL document CHEMBL4138073, “Synthesis and biological evaluation of 8-hydroxy-2,7-naphthyridin-2-ium salts as novel inhibitors of acetylcholinesterase (AChE) and butyrylcholinesterase (BChE)” (Medchemcomm, 2017)
Active and inactive are the calls of the source. No cut-off for these calls is given here.

Legend:
Acetylcholinesterase = Acetylcholinesterase (Electrophorus electricus, UniProt O42275); test: Inhibition of electric eel AChE at using acetylthiocholine iodide substrate by spectrophotometry based Ellman's assay
Acetylcholinesterase, sequence (O42275 whole entry): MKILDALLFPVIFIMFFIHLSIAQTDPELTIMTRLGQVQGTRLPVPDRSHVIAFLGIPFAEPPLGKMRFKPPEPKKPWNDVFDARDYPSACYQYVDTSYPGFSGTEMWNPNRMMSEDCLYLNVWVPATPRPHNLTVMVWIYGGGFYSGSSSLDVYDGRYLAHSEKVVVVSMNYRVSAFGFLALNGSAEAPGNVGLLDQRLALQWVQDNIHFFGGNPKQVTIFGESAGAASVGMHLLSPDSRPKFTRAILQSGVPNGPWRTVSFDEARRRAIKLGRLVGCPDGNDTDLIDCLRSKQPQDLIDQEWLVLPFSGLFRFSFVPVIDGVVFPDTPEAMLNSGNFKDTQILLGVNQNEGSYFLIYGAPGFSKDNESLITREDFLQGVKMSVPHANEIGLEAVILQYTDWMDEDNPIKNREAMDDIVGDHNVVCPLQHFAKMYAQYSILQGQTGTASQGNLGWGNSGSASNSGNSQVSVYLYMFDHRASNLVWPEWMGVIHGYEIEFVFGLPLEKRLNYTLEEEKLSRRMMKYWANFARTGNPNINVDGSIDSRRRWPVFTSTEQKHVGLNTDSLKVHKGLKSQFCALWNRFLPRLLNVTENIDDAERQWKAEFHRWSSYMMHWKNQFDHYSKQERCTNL

Cholinesterase = Cholinesterase (Equus caballus, UniProt P81908); test: Inhibition of horse serum BChE at using butyrylthiocholine chloride substrate by spectrophotometry based Ellman's assay
Cholinesterase, sequence (P81908 whole entry): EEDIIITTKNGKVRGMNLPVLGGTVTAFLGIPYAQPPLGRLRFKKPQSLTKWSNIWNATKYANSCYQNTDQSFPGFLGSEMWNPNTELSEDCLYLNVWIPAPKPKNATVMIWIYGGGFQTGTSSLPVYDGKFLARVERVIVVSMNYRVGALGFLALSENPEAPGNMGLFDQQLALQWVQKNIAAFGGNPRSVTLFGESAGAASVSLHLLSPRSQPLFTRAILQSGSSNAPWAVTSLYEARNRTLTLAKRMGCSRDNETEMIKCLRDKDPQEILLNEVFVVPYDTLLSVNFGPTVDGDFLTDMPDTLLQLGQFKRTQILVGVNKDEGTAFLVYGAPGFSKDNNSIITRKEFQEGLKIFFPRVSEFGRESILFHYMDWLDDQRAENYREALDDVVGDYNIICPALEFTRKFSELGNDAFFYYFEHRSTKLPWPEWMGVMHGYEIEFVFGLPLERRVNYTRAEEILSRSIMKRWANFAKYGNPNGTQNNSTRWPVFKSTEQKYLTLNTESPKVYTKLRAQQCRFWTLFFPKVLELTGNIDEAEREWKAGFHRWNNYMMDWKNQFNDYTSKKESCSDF

[1] = molecular target: Cholinesterase (Equus caballus) (UniProt P81908); test: Inhibition of horse serum BChE at 10 uM using butyrylthiocholine chloride substrate by spectrophotometry based Ellman's assay
Cholinesterase (Equus caballus), sequence (P81908 whole entry): as above
Summary of the method: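 Ellman kinetic assay in microplates: equine serum BChE (final 0.350 U/ml) added last to start reaction; butyrylthiocholine chloride pseudo-substrate with DTNB; absorbance at 412 nm; 25 °C (room temperature). Tris-HCl 50 mM pH 8 buffer with DMSO ≤0.05% final. Compound absorbance read before enzyme addition as blank. Physostigmine 10 µM final as positive control. Primary screen at 10 µM.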

[2] = Dissociation constant, pKa of the compound at 52 uM at pH 2.3 to 12.3 by UV-Vis spectroscopy; type: physicochemical

Row | Structure (SMILES) | IC50 (Acetylcholinesterase) [nM] | IC50 (Cholinesterase) [nM] | inhibition [1] | pKa at 52 µM [2]
1 | Oc1nc(-c2ccc3ccccc3c2)cc2cc[n+](Cc3ccccc3)cc12 | 990 | 2880 | 97.1% | 
2 | CC[n+]1ccc2cc(-c3ccccc3)nc(O)c2c1 |  |  | 45.9% | 
3 | Oc1nc(-c2ccccc2)cc2cc[n+](Cc3ccccc3)cc12 | 2570 | 4990 | 76.4% | 
4 | CC[n+]1ccc2cc(-c3ccc4ccccc4c3)nc(O)c2c1 |  |  | 59.5% | 
5 | C[n+]1ccc2cc(-c3ccccc3)[nH]c(=O)c2c1 |  |  | 51.6% | 
6 | CC[n+]1ccc2cc(-c3ccccn3)nc(O)c2c1 |  |  | 48.5% | 
7 | CC[n+]1ccc2c3c(nc(O)c2c1)-c1ccccc1C3 | 1550 |  | 77.3% | 
8 | C[n+]1ccc2cc(-c3ccccc3)nc(O)c2c1 |  |  |  | 8.7
9 | Oc1nc2c(c3cc[n+](Cc4ccccc4)cc13)CCc1ccccc1-2 |  |  | inactive | 
